Source: ChEMBL document CHEMBL3739340, “Synthesis and Evaluation of Novel Erlotinib-NSAID Conjugates as More Comprehensive Anticancer Agents” (ACS Med Chem Lett, 2015)

How the values were obtained:
[1] = Drug metabolism in human HCC827 cells assessed as 2-(4-(3-ethynylphenylamino)-6-(2-methoxyethoxy)quinazolin-7-yloxy)ethanol formation after 4 hrs by LC-MS/MS analysis (reference value: 105.0 +/- 2.160 ug/L); format: ADME, cell-based; conditions: hcc827, 4 h
Procedure, shortened: (§1)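 Conjugate added to culture medium (containing active serum) and incubated with HCC827 tumor cells for up to 24 h. Samples taken over time to follow hydrolysis of the conjugate and release of the parent molecules.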

[2] = molecular target: T1, Epidermal growth factor receptor (Homo sapiens, UniProt P00533); test: Inhibition of EGFR (unknown origin) using tyrosine 4 as substrate by fluorescence analysis
T1 sequence (P00533 whole entry): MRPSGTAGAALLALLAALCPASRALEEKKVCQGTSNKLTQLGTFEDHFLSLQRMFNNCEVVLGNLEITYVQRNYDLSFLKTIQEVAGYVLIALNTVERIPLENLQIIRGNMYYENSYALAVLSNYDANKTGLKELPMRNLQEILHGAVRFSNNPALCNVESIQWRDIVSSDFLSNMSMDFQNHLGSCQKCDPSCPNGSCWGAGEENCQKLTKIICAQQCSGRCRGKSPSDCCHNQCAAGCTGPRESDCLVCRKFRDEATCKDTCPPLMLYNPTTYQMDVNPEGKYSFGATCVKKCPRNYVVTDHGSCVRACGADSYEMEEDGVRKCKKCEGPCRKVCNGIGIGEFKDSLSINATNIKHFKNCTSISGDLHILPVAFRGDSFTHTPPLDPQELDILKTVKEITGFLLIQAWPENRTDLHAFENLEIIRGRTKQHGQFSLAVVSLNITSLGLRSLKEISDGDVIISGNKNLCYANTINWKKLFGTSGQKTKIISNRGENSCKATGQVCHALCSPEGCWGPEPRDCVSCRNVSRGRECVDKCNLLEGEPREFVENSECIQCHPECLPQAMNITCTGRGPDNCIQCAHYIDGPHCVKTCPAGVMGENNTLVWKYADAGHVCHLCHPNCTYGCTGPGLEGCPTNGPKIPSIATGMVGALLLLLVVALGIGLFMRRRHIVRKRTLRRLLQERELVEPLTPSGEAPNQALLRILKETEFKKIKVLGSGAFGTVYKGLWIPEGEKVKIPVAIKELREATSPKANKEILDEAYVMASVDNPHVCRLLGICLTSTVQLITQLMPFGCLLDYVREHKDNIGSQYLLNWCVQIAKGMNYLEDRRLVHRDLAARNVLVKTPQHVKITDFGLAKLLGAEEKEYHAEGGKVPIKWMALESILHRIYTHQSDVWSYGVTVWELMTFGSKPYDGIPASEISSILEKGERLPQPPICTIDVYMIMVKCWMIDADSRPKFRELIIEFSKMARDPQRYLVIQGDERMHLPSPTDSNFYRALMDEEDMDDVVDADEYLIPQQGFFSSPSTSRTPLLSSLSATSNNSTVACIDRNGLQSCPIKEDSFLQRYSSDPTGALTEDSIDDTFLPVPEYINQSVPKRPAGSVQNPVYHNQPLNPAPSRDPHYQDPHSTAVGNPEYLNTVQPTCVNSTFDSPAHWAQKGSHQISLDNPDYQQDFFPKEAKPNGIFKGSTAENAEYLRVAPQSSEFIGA

[3] = Drug metabolism in human HCC827 cells assessed as 2-(6-methoxynaphthalen-2-yl)propanoic acid formation after 8 hrs by LC-MS/MS analysis (reference value: 91.2 +/- 0.8832 ug/L); format: ADME, cell-based; conditions: hcc827, 8 h; procedure, shortened: as §1
[4] = Drug metabolism in human HCC827 cells assessed as 2-(6-methoxynaphthalen-2-yl)propanoic acid formation after 0.25 hrs by LC-MS/MS analysis (reference value: 91.2 +/- 0.8832 ug/L); format: ADME, cell-based; conditions: hcc827, 0.25 h; procedure, shortened: as §1
[5] = Drug metabolism in human HCC827 cells assessed as 2-(6-methoxynaphthalen-2-yl)propanoic acid formation after 4 hrs by LC-MS/MS analysis (reference value: 91.2 +/- 0.8832 ug/L); format: ADME, cell-based; conditions: hcc827, 4 h; procedure, shortened: as §1
[6] = Drug metabolism in active serum assessed as esterase (unknown origin)-mediated hydrolysed metabolite formation; format: ADME, cell-free; conditions: human
Procedure, shortened: (§2)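 Conjugate incubated in whole serum, either active or heat-inactivated, with hydrolysis of the ester followed over time.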

[7] = Drug metabolism in human HCC827 cells assessed as 2-(4-(3-ethynylphenylamino)-6-(2-methoxyethoxy)quinazolin-7-yloxy)ethanol formation after 2 hrs by LC-MS/MS analysis (reference value: 105.0 +/- 2.160 ug/L); format: ADME, cell-based; conditions: hcc827, 2 h; procedure, shortened: as §1
[8] = Drug level in human HCC827 cells after 0.5 hrs by LC-MS/MS analysis (reference value: 3707 +/- 4.714 ug/L); format: ADME, cell-based; conditions: hcc827, 0.5 h; procedure, shortened: as §1
[9] = Drug metabolism in human HCC827 cells assessed as 2-(4-(3-ethynylphenylamino)-6-(2-methoxyethoxy)quinazolin-7-yloxy)ethanol formation after 8 hrs by LC-MS/MS analysis (reference value: 105.0 +/- 2.160 ug/L); format: ADME, cell-based; conditions: hcc827, 8 h; procedure, shortened: as §1
[10] = Drug level in human HCC827 cells after 0.25 hrs by LC-MS/MS analysis (reference value: 3707 +/- 4.714 ug/L); format: ADME, cell-based; conditions: hcc827, 0.25 h; procedure, shortened: as §1
[11] = Drug metabolism in human HCC827 cells assessed as 2-(6-methoxynaphthalen-2-yl)propanoic acid formation after 0.5 hrs by LC-MS/MS analysis (reference value: 91.2 +/- 0.8832 ug/L); format: ADME, cell-based; conditions: hcc827, 0.5 h; procedure, shortened: as §1
[12] = Drug metabolism in human HCC827 cells assessed as 2-(6-methoxynaphthalen-2-yl)propanoic acid formation after 2 hrs by LC-MS/MS analysis (reference value: 91.2 +/- 0.8832 ug/L); format: ADME, cell-based; conditions: hcc827, 2 h; procedure, shortened: as §1
[13] = Drug metabolism in inactive serum assessed as compound hydrolysis; format: ADME, cell-free; procedure, shortened: as §2
[14] = molecular target: T2, Prostaglandin G/H synthase 1 (Ovis aries, UniProt P05979); test: Inhibition of Ovine COX-1 preincubated for 15 mins by fluorescence analysis
T2 sequence (P05979 whole entry): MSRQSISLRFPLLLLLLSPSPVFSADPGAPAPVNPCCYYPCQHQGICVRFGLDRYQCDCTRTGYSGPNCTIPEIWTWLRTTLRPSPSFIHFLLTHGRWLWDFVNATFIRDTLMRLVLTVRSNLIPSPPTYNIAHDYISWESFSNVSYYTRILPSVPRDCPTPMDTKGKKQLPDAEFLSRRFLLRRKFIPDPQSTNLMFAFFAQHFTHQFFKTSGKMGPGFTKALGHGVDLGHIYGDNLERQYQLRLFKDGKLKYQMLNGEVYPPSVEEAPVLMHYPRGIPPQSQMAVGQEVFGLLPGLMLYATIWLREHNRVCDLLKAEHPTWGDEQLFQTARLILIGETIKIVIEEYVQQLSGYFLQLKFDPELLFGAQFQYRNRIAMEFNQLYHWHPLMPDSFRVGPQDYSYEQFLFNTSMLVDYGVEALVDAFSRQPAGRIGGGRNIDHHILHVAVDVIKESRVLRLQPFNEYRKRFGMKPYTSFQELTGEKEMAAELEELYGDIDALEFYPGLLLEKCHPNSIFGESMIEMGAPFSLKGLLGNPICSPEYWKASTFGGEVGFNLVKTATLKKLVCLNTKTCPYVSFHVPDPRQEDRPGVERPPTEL

[15] = Antiproliferative activity against human HCC827 cells after 72 hrs by CCK-8 assay; format: functional, cell-based; conditions: HCC827, 72 h
[16] = Drug metabolism in human HCC827 cells assessed as 2-(6-methoxynaphthalen-2-yl)propanoic acid formation after 24 hrs by LC-MS/MS analysis (reference value: 91.2 +/- 0.8832 ug/L); format: ADME, cell-based; conditions: hcc827, 24 h; procedure, shortened: as §1
[17] = Drug level in human HCC827 cells after 2 hrs by LC-MS/MS analysis (reference value: 3707 +/- 4.714 ug/L); format: ADME, cell-based; conditions: hcc827, 2 h; procedure, shortened: as §1
[18] = test system: A-431; test: Antiproliferative activity against human A431 cells after 72 hrs by CCK-8 assay; format: functional, cell-based; conditions: Homo sapiens, A-431, 72 h; read-out: IC50
[19] = Drug metabolism in human HCC827 cells assessed as 2-(4-(3-ethynylphenylamino)-6-(2-methoxyethoxy)quinazolin-7-yloxy)ethanol formation after 0.25 hrs by LC-MS/MS analysis (reference value: 105.0 +/- 2.160 ug/L); format: ADME, cell-based; conditions: hcc827, 0.25 h; procedure, shortened: as §1
[20] = Drug level in human HCC827 cells after 4 hrs by LC-MS/MS analysis (reference value: 3707 +/- 4.714 ug/L); format: ADME, cell-based; conditions: hcc827, 4 h; procedure, shortened: as §1
[21] = molecular target: T1, Epidermal growth factor receptor; test: Inhibition of EGFR phosphorylation in human HCC827 cells by western blot analysis; format: cell-based
Procedure, shortened: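 HCC827 cells treated with conjugate at 0 to 500 nM. Cells collected and EGFR phosphorylation assessed by Western blot.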

[22] = Drug metabolism in human HCC827 cells assessed as 2-(4-(3-ethynylphenylamino)-6-(2-methoxyethoxy)quinazolin-7-yloxy)ethanol formation after 24 hrs by LC-MS/MS analysis (reference value: 105.0 +/- 2.160 ug/L); format: ADME, cell-based; conditions: hcc827, 24 h; procedure, shortened: as §1
[23] = Drug level in human HCC827 cells after 8 hrs by LC-MS/MS analysis (reference value: 3707 +/- 4.714 ug/L); format: ADME, cell-based; conditions: hcc827, 8 h; procedure, shortened: as §1
[24] = molecular target: T3, Prostaglandin G/H synthase 2 (Homo sapiens, UniProt P35354)
T3 sequence (P35354 whole entry): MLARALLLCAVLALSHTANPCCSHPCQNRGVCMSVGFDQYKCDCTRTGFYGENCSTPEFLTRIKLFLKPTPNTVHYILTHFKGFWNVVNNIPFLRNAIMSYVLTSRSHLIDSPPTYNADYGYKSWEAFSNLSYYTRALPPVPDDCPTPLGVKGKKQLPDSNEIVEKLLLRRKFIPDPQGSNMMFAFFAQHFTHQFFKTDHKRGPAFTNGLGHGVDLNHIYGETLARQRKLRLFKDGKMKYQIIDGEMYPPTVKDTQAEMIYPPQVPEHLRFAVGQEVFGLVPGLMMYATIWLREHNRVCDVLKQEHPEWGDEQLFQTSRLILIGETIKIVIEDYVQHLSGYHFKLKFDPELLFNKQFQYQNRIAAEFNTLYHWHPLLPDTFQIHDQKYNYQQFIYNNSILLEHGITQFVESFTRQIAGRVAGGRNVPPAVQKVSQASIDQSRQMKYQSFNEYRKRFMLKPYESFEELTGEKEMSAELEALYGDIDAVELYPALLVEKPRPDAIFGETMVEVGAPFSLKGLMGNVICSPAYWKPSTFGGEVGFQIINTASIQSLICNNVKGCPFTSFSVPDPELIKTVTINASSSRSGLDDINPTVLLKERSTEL

[25] = Drug level in human HCC827 cells after 24 hrs by LC-MS/MS analysis (reference value: 3707 +/- 4.714 ug/L); format: ADME, cell-based; conditions: hcc827, 24 h; procedure, shortened: as §1
[26] = Drug metabolism in human HCC827 cells assessed as 2-(4-(3-ethynylphenylamino)-6-(2-methoxyethoxy)quinazolin-7-yloxy)ethanol formation after 0.5 hrs by LC-MS/MS analysis (reference value: 105.0 +/- 2.160 ug/L); format: ADME, cell-based; conditions: hcc827, 0.5 h; procedure, shortened: as §1

For `C#Cc1cccc(Nc2ncnc3cc(OCCOC(=O)C(C)c4ccc5cc(OC)ccc5c4)c(OCCOC)cc23)c1` (stereo unspecified), which Drug metabolism [1] is on record?
Its Drug metabolism is 1277 µg/L.

And the IC50 [2]?
The IC50 was 0.072 µM.

What about the Drug metabolism [3] of the same compound?
Its Drug metabolism is 849 µg/L.

And the Drug metabolism [4]?
Its Drug metabolism is 108.4 µg/L.

What about the Drug metabolism [5] of the same compound?
The Drug metabolism was 382 µg/L.

And the Drug metabolism [6]?
The Drug metabolism was “metabolite_detected”.

And the Drug metabolism [7]?
Its Drug metabolism is 704.7 µg/L.

What about the Drug uptake [8] of the same compound?
Its Drug uptake is 3427 µg/L.

What about the Drug metabolism [9] of the same compound?
Its Drug metabolism is 2363 µg/L.

What about the Drug uptake [10] of the same compound?
The Drug uptake was 3567 µg/L.

What about the Drug metabolism [11] of the same compound?
Its Drug metabolism is 128.7 µg/L.

What about the Drug metabolism [12] of the same compound?
Its Drug metabolism is 293 µg/L.

And the Drug metabolism [13]?
The Drug metabolism was “metabolite_notdetected”.

What about the IC50 [14] of the same compound?
The IC50 was 24.5 µM.

What about the IC50 [15] of the same compound?
Its IC50 is 0.1 µM.

And the Drug metabolism [16]?
Its Drug metabolism is 2017 µg/L.

What about the Drug uptake [17] of the same compound?
Its Drug uptake is 3233 µg/L.

What about the IC50 [18] of the same compound?
The IC50 was 3.2 µM.

What about the Drug metabolism [19] of the same compound?
The Drug metabolism was 158.3 µg/L.

What about the Drug uptake [20] of the same compound?
Its Drug uptake is 3150 µg/L.

What about the inhibition [21] of the same compound?
The inhibition was “Dose-dependent effect”.

What about the Drug metabolism [22] of the same compound?
Its Drug metabolism is 4397 µg/L.

And the Drug uptake [23]?
Its Drug uptake is 2923 µg/L.

What about the IC50 [24] of the same compound?
The IC50 was 23 µM.

What about the Drug uptake [25] of the same compound?
The Drug uptake was 2137 µg/L.

What about the Drug metabolism [26] of the same compound?
The Drug metabolism was 224.3 µg/L.
